Data: ChEMBL document CHEMBL1157373, “Dual targeting of DNA gyrase and topoisomerase IV: target interactions of heteroaryl isothiazolones in Staphylococcus aureus” (Antimicrob Agents Chemother, 2007)
≈ marks a conversion by molar mass, not a printed value.

Key:
Staphylococcus aureus [1] = assay: Antibacterial activity against Staphylococcus aureus ACH-0192 isolate with gyrA Ser84Leu and grlA Ser80Phe, Ala116Val mutant after 24 hrs by broth microdilution method; format: functional
Staphylococcus aureus [2] = assay: Antibacterial activity against Staphylococcus aureus ACH-0210 isolate with gyrA Ser84Leu and grlA Ser80Phe mutant after 24 hrs by broth microdilution method; format: functional
Staphylococcus aureus [3] = assay: Antibacterial activity against Staphylococcus aureus ACH-0203 isolate with gyrA Ser84Leu and grlA Ser80Phe, Ala116Val mutant after 24 hrs by broth microdilution method; format: functional
In short: (§1)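 Broth microdilution per CLSI guidelines. MIC taken as the lowest concentration preventing visible growth at 24 h. Each MIC determined at least twice.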

Staphylococcus aureus [4] = assay: Antibacterial activity against Staphylococcus aureus ATCC 33591 isolate after 24 hrs by broth microdilution method; format: functional; conditions: ATCC 33591, 24 h; in short: as §1
Staphylococcus aureus [5] = assay: Antibacterial activity against Staphylococcus aureus ACH-0231 isolate with gyrA Ser84Leu, Glu88Lys and grlA Ser80Tyr, Glu84Gly mutant after 24 hrs by broth microdilution method; format: functional
Staphylococcus aureus [6] = assay: Antibacterial activity against Staphylococcus aureus ACH-0141 isolate with gyrA Ser84Leu, Glu88Val and grlA Ser80Phe, Ala116Val mutant after 24 hrs by broth microdilution method; format: functional
Staphylococcus aureus [7] = assay: Antibacterial activity against Staphylococcus aureus BSA643 isolate with gyrA Ser84Leu and grlA Ser80Tyr, Glu84Gly mutant after 24 hrs by broth microdilution method; format: functional
[8] = Inhibition of Staphylococcus aureus […] topoisomerase 4 grlA S80F mutant decatenation activity assessed as unlinking of DNA microcircles from kinetoplast DNA
In short: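 Recombinant S. aureus GrlA (Ser80Phe) and GrlB were mixed 1:1 molar on ice for 10 min. kDNA (0.1 μg) with 2 U enzyme, 30 min at 37°C, in 1 mM ATP, 5 mM MgCl2, 250 mM K-glutamate, 50 mM Tris pH 7.5. Reactions stopped with EDTA, run on 1% agarose-TBE and ethidium-stained, minicircles quantitated. IC50 by nonlinear regression.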

Staphylococcus aureus [9] = assay: Antibacterial activity against Staphylococcus aureus ATCC 29213 after 24 hrs by broth microdilution method; format: functional; conditions: ATCC 29213, 24 h; in short: as §1
Staphylococcus aureus [10] = assay: (§2) Antibacterial activity against Staphylococcus aureus ACH-0129 isolate with gyrA Ser84Leu, Glu88Val and grlA Ser80Phe, Ala116Val mutant after 24 hrs by broth microdilution method; format: functional
Staphylococcus aureus [11] = assay: Antibacterial activity against Staphylococcus aureus ACH-0204 isolate with gyrA Ser84Leu mutant after 24 hrs by broth microdilution method; format: functional; in short: as §1
DNA gyrase subunit A = DNA gyrase subunit A (Staphylococcus aureus, UniProt P20831, S84L); assay: Inhibition of Staphylococcus aureus DNA gyrase gyrA S84L mutant supercoiling activity assessed as effect on conversion of relaxed pBR322 DNA to supercoiled form
Staphylococcus aureus [12] = assay: as §2; format: functional; remark: listed apart in the source
Staphylococcus aureus [13] = assay: Antibacterial activity against Staphylococcus aureus ACH-0218 isolate with grlA Glu84Lys mutant after 24 hrs by broth microdilution method; format: functional; in short: as §1
Staphylococcus aureus [14] = assay: Antibacterial activity against Staphylococcus aureus ATCC 700699 isolate with gyrA Ser84Leu, Glu409Lys and grlA Ser80Phe mutant after 24 hrs by broth microdilution method; format: functional; conditions: ATCC 700699, 24 h
Staphylococcus aureus [15] = assay: Antibacterial activity against Staphylococcus aureus ACH-0201 isolate with gyrA Ser84Leu, Glu88Val and grlA Ser80Phe, Ala116Val mutant after 24 hrs by broth microdilution method; format: functional
Staphylococcus aureus [16] = assay: Antibacterial activity against Staphylococcus aureus NY2746 isolate with gyrA Ser84Leu and grlA Ser80Phe mutant after 24 hrs by broth microdilution method; format: functional
Staphylococcus aureus [17] = assay: Antibacterial activity against Staphylococcus aureus BSA678 isolate with gyrA Ser84Leu, Ser85Pro and grlA Ser80Phe, Glu84Lys mutant after 24 hrs by broth microdilution method
Staphylococcus aureus [18] = assay: Antibacterial activity against Staphylococcus aureus ACH-0126 isolate with gyrA Ser84Leu and grlA Ser80Phe mutant after 24 hrs by broth microdilution method; format: functional
[19] = Inhibition of Staphylococcus aureus wild-type topoisomerase 4 decatenation activity assessed as unlinking of DNA microcircles from kinetoplast DNA
In short: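 S. aureus topo IV reconstituted from His-purified recombinant GrlA and GrlB (E. coli BL21(DE3)pLysS expression), mixed 1:1 molar on ice 10 min. 0.1 μg catenated kDNA with 2 U enzyme, 30 min at 37°C in 1 mM ATP, 5 mM DTT, 5 mM MgCl2, 50 μg/ml BSA, 50 mM Tris-HCl pH 7.5, 250 mM potassium glutamate. Products on 1% agarose gel, ethidium-stained, quantitated; IC50 by nonlinear regression.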

Staphylococcus aureus [20] = assay: Antibacterial activity against Staphylococcus aureus ACH-0186 isolate with gyrA Ser84Leu and grlA Ser80Phe, Ala116Val mutant after 24 hrs by broth microdilution method; format: functional
Staphylococcus aureus [21] = assay: Antibacterial activity against Staphylococcus aureus ACH-0206 isolate with gyrA Ser84Leu mutant after 24 hrs by broth microdilution method; format: functional; in short: as §1
Staphylococcus aureus [22] = assay: Antibacterial activity against Staphylococcus aureus ACH-0216 isolate with grlA Ser80Phe mutant after 24 hrs by broth microdilution method; format: functional; in short: as §1
Staphylococcus aureus [23] = assay: Antibacterial activity against Staphylococcus aureus ACH-0221 isolate with gyrA Ser84Leu mutant after 24 hrs by broth microdilution method; format: functional; in short: as §1

Row | SMILES | MIC (Staphylococcus aureus [1]) [µg/mL] | MIC (Staphylococcus aureus [2]) [µg/mL] | MIC (Staphylococcus aureus [3]) [µg/mL] | MIC (Staphylococcus aureus [4]) [µg/mL] | MIC (Staphylococcus aureus [5]) [µg/mL] | MIC (Staphylococcus aureus [6]) [µg/mL] | MIC (Staphylococcus aureus [7]) [µg/mL] | IC50 [8] [µM] | MIC (Staphylococcus aureus [9]) [µg/mL] | MIC (Staphylococcus aureus [10]) [µg/mL] | MIC (Staphylococcus aureus [11]) [µg/mL] | IC50 (DNA gyrase subunit A) [µM] | MIC (Staphylococcus aureus [13]) [µg/mL] | MIC (Staphylococcus aureus [14]) [µg/mL] | MIC (Staphylococcus aureus [15]) [µg/mL] | MIC (Staphylococcus aureus [17]) [µg/mL] | IC50 [19] [µM] | MIC (Staphylococcus aureus [21]) [µg/mL] | MIC (Staphylococcus aureus [22]) [µg/mL] | MIC (Staphylococcus aureus [23]) [µg/mL] | other results
1 | COc1c(-c2cc(C)nc(C)c2)c(F)cc2c(=O)c3c(=O)[nH]sc3n(C3CC3)c12 | 1 (≈ 2.43 µM) | 0.125 (≈ 0.304 µM) | 1 (≈ 2.43 µM) | 0.004 (≈ 0.00972 µM) | 1 (≈ 2.43 µM) | 2 (≈ 4.86 µM) | 0.125 (≈ 0.304 µM) | 9.3 | 0.004 (≈ 0.00972 µM) | 0.5 (≈ 1.22 µM) | 0.016 (≈ 0.0389 µM) | 21.5 | 0.004 (≈ 0.00972 µM) | 0.125 (≈ 0.304 µM) | 1 (≈ 2.43 µM) | 0.5 (≈ 1.22 µM) | 0.8 | 0.015 (≈ 0.0365 µM) | 0.008 (≈ 0.0194 µM) | 0.03 (≈ 0.0729 µM) | MIC (Staphylococcus aureus [12]): 0.5 µg/mL (≈ 1.22 µM); MIC (Staphylococcus aureus [16]): 0.25 µg/mL (≈ 0.608 µM); MIC (Staphylococcus aureus [18]): 0.125 µg/mL (≈ 0.304 µM); MIC (Staphylococcus aureus [20]): 0.25 µg/mL (≈ 0.608 µM)
2 | O=C(O)c1cn(C2CC2)c2cc(N3CCNCC3)c(F)cc2c1=O [CIPROFLOXACIN] | – | – | 128 (≈ 386 µM) | – | – | – | – | > 40 | 0.25 (≈ 0.754 µM) | – | 0.5 (≈ 1.51 µM) | – | 2 (≈ 6.04 µM) | – | – | 128 (≈ 386 µM) | 3 | 0.5 (≈ 1.51 µM) | 2 (≈ 6.04 µM) | 1 (≈ 3.02 µM) | –
3 | CO/N=C1\CN(c2nc3c(cc2F)c(=O)c(C(=O)O)cn3C2CC2)CC1CN (configuration not stated) [GEMIFLOXACIN] | 8 (≈ 20.5 µM) | 4 (≈ 10.3 µM) | 32 (≈ 82.2 µM) | 0.06 (≈ 0.154 µM) | > 64 | 4 (≈ 10.3 µM) | 32 (≈ 82.2 µM) | 9.8 | 0.03 (≈ 0.077 µM) | 8 (≈ 20.5 µM) | 0.125 (≈ 0.321 µM) | > 300 | 0.125 (≈ 0.321 µM) | 4 (≈ 10.3 µM) | 8 (≈ 20.5 µM) | 64 (≈ 164 µM) | 0.4 | 0.125 (≈ 0.321 µM) | 0.125 (≈ 0.321 µM) | 0.5 (≈ 1.28 µM) | MIC (Staphylococcus aureus [16]): 32 µg/mL (≈ 82.2 µM); MIC (Staphylococcus aureus [18]): 4 µg/mL (≈ 10.3 µM); MIC (Staphylococcus aureus [20]): 4 µg/mL (≈ 10.3 µM)
